Data on 25 compounds can be found in ChEMBL document CHEMBL1141088, “A new pyridazine series of GABAA alpha5 ligands” (J Med Chem, 2005).

SMILES strings stand for the structures. Bounds are passed on as bounds.

For assay [1], the target named is GABA-A receptor; alpha-5/beta-3/gamma-2 (Homo sapiens) (UniProt P18507+P28472+P31644). In words: Efficacy at GABAA alpha-5-beta-3-gamma-2 receptor expressed in mouse fibroblast L(tk-) cells measured at 300 nM derived from at least three plates/day screened over a minimum of 2 days. Type of assay: functional, cell-based. Summed up:
(§1)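 FRET membrane-potential (VIPR) assay in L(tk-) cells with receptor expression induced 24 h by 1 µM dexamethasone. Dye-loaded 30 min in low-Cl- HEPES buffer pH 7.4: 4 µM CC2-DMPE, 1 µM DiSBAC2(3), 0.5 mM tartrazine. Basal read 8 s, compound at 300 nM, half-maximal GABA 22 s later, 1 Hz reads. Background-subtracted 460/580 nm ratio, normalized to DMCM as -100%.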

The target in assay [2] is T1, GABA-A receptor; alpha-1/beta-3/gamma-2 (Homo sapiens, UniProt P14867+P18507+P28472).
T1 sequence (P14867 whole entry): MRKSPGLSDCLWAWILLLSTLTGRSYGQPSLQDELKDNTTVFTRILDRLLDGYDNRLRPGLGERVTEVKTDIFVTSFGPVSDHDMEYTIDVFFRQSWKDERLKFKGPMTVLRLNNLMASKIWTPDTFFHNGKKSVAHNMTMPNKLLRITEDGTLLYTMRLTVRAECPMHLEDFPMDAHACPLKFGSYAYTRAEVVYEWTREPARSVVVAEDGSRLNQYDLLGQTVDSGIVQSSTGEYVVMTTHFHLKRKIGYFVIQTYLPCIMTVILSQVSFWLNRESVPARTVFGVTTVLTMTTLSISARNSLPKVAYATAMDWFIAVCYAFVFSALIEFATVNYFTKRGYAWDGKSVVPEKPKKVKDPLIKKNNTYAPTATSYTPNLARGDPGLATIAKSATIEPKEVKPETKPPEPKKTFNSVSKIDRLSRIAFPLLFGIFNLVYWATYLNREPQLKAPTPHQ
T1 sequence (P18507 whole entry): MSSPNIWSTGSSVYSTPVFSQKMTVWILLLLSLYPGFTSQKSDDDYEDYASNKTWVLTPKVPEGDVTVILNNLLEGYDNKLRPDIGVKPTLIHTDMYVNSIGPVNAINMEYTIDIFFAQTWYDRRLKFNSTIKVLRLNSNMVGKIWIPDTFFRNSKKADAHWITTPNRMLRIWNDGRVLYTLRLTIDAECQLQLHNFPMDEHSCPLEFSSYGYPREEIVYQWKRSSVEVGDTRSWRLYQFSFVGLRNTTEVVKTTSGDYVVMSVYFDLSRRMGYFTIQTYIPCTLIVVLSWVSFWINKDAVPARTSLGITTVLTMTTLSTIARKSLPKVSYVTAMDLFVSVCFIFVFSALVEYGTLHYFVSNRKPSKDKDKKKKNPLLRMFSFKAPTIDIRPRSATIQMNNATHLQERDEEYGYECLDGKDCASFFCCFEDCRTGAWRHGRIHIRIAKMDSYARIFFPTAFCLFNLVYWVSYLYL
T1 sequence (P28472 whole entry): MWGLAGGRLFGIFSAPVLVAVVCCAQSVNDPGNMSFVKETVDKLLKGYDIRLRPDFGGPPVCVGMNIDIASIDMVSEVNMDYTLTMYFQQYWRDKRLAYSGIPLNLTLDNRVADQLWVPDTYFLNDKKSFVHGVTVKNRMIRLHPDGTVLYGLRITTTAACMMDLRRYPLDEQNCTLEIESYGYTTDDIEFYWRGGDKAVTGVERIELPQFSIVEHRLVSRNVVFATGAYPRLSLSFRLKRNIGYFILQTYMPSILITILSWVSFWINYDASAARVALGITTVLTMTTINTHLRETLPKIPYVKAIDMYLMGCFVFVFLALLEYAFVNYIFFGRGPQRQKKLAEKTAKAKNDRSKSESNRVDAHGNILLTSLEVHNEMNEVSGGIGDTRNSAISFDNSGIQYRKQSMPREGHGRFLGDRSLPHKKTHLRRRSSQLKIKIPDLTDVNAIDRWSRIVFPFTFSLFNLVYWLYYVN
In words: Displacement of [3H]-Ro- 15-1788 binding from human recombinant Gamma-aminobutyric acid A receptor alpha-1-beta-3-gamma-2 expressed in mouse fibroblast L(tk-) cells (30 min at 24 degrees C, pH 7.4). Type of assay: cell-based. Summed up:
(§2)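 Membranes from L(tk-) cells stably expressing human α1, α3 or α5 β3γ2 in 50 mM Tris pH 7.4. [3H]Ro15-1788 at 1.8 nM final, 30 min at 24 °C. Nonspecific binding set with 10 µM flunitrazepam, total binding in 0.1% DMSO. Filtration, scintillation counting. Ki is mean ± SEM of ≥3 independent determinations.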
Background: In a radioligand displacement assay an active substance lowers the binding of a labelled ligand.

Assay [3] deals with T2, GABA-A receptor; alpha-5/beta-3/gamma-2 (Homo sapiens, UniProt P18507+P28472+P31644).
T2 sequence (P18507 whole entry): T1 sequence (P18507 whole entry)
T2 sequence (P28472 whole entry): T1 sequence (P28472 whole entry)
T2 sequence (P31644 whole entry): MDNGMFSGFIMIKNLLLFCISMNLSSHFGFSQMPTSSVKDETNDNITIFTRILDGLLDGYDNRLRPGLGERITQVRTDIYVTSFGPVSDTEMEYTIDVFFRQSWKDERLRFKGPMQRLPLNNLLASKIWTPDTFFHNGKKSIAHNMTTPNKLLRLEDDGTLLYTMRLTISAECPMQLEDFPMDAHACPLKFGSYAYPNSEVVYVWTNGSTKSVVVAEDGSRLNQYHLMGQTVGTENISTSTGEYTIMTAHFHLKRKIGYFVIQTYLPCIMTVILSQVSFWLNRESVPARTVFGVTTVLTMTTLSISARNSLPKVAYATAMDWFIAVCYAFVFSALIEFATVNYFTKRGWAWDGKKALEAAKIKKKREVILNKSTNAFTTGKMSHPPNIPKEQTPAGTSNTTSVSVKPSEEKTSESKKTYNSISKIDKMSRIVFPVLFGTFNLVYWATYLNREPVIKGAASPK
In words: Displacement of [3H]-Ro- 15-1788 binding from human recombinant Gamma-aminobutyric acid A receptor alpha-5-beta-3-gamma-2 expressed in mouse fibroblast L(tk-) cells (30 min at 24 degrees C, pH 7.4). Type of assay: cell-based. An outline of the steps: as §2

The target of assay [4] is GABA-A receptor; alpha-3/beta-3/gamma-2 (Homo sapiens) (UniProt P18507+P28472+P34903). As to the kind of experiment: Efficacy at GABAA alpha-3-beta-3-gamma-2 receptor expressed in mouse fibroblast L(tk-) cells measured at 300 nM derived from at least three plates/day screened over a minimum of 2 days. Type of assay: functional, cell-based. An outline of the steps:
as §1

The target of assay [5] is T3, GABA-A receptor; alpha-3/beta-3/gamma-2 (Homo sapiens, UniProt P18507+P28472+P34903).
T3 sequence (P18507 whole entry): T1 sequence (P18507 whole entry)
T3 sequence (P28472 whole entry): T1 sequence (P28472 whole entry)
T3 sequence (P34903 whole entry): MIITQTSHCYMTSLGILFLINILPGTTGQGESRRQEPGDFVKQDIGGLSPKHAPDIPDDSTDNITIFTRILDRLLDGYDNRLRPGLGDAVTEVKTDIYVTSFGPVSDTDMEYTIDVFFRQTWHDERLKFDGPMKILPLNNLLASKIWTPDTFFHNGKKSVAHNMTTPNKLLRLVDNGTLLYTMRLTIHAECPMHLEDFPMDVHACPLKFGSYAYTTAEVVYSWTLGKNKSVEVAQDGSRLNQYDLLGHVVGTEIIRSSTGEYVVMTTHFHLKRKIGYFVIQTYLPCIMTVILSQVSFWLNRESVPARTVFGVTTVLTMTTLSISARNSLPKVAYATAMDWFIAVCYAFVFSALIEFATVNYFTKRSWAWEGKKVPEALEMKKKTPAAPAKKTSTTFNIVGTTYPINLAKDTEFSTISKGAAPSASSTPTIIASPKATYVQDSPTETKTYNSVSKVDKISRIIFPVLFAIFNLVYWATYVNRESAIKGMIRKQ
As to the kind of experiment: Displacement of [3H]-Ro- 15-1788 binding from human recombinant Gamma-aminobutyric acid A receptor alpha-3-beta-3-gamma-2 expressed in mouse fibroblast L(tk-) cells (30 min at 24 degrees C, pH 7.4). Type of assay: cell-based. Summed up:
as §2

On to `c1ccc(-c2cc(-c3ccnc(-c4ccncc4)n3)cnn2)cc1`, for which the Efficacy in assay [1] was -62; in assay [4], -49. The Ki (usually a measure of affinity in units of concentration, obtained from inhibition or displacement) is 1.3 nM in assay [2], 1.6 nM in assay [3] and 3.1 nM in assay [5].

Take `c1ccc(-c2cnnc(-c3ccccc3)c2)cc1`: the Efficacy in assay [1] is -14; in assay [4], -20. Moreover, the inhibition constant (Ki) in assay [2] came to 36 nM; in assay [3], 29 nM; in assay [5], 45 nM.

Consider `CC(C)Oc1cc(-c2cccc(Br)c2)cnn1`, for which the Efficacy came to 12 in assay [1] and 28 in assay [4]. For the same compound, the Ki in assay [2] is 26 nM; in assay [3] it was 36 nM; in assay [5], 60 nM.

Regarding `Brc1cccc(-c2cnnc(NCc3ccccc3)c2)c1`, the Efficacy in assay [1] worked out at 14; in assay [4], 66. Moreover, the Ki in assay [3] amounted to 19 nM; in assay [5], 51 nM.

Take `CC(C)Nc1cc(-c2cccc(Br)c2)cnn1`: the Efficacy in assay [1] turned out to be 14; in assay [4], 25. Moreover, the inhibition constant (Ki) is 7.3 nM in assay [2], 7.2 nM in assay [3] and 22 nM in assay [5].

In the case of `N#Cc1cccc(-c2cnnc(-c3cccc(F)c3)c2)c1`, the Efficacy in assay [1] came out at 0; in assay [4], 3.6. For the same compound, the inhibitory constant (Ki) in assay [3] worked out at 4 nM; in assay [5], 7.2 nM.

Regarding `CCOc1cc(-c2cccc(Br)c2)cnn1`, the Efficacy amounted to 4 in assay [1] and 39 in assay [4]. The inhibition constant Ki in assay [2] turned out to be 8.6 nM; in assay [3], 5.7 nM; in assay [5], 19 nM.

For the compound `N#Cc1cccc(-c2cnnc(-c3ccc(F)cc3)c2)c1`, the inhibitory constant (Ki) was determined as 14 nM in assay [3] and 26 nM in assay [5].

Take `N#Cc1cccc(-c2cc(-c3ccccc3)cnn2)c1`: the inhibition constant Ki in assay [2], in assay [3] and in assay [5] was over 666 nM throughout.

`N#Cc1cccc(-c2cnnc(-c3ccc(F)cc3F)c2)c1` showed an Efficacy in assay [1] of -57. Besides, the values for the Ki in assay [3] and in assay [5] were 17 nM and 23 nM, respectively.

Turning to `Brc1cccc(-c2cnnc(OCc3ccccc3)c2)c1`, the inhibitory constant (Ki) was 63 nM in assay [3] and 302 nM in assay [5]. In assay [4], the Efficacy is 32.

For `CCNc1cc(-c2cccc(Br)c2)cnn1`, the results for the Efficacy in assay [1] and in assay [4] were -12 and 2, respectively. Also, the inhibition constant Ki is 3.5 nM in assay [2], 3.8 nM in assay [3] and 7.3 nM in assay [5].

Take `Cn1ncnc1COc1cccc(-c2cnnc(-c3ccccc3)c2)c1`: the Efficacy in assay [1] is -5; in assay [4], 43. Moreover, the Ki amounted to 8.5 nM in assay [2], 8.8 nM in assay [3] and 10.4 nM in assay [5].

As to `COc1cc(-c2cccc(Br)c2)cnn1`, the figures for the Efficacy in assay [1] and in assay [4] were -18 and 42, respectively. Further, the results for the inhibition constant Ki in assay [3] and in assay [5] were 54 nM and 205 nM, respectively.

As for `COC(=O)c1sccc1-c1cnnc(-c2ccccc2)c1`, the Efficacy is -39 in assay [1] and -44 in assay [4]. In addition, the inhibition constant Ki in assay [2] amounted to 88 nM; in assay [3] it was 12 nM; in assay [5], 45 nM.

As to `CC(C)Oc1cccc(-c2cnnc(-c3ccccc3)c2)c1`, the Efficacy in assay [1] amounted to 18; in assay [4] it was 22. Also, the inhibitory constant (Ki) in assay [2] was 12 nM; in assay [3], 8.4 nM; in assay [5], 27 nM.

As for `N#Cc1ccc(-c2cnnc(-c3ccccc3)c2)cc1`, the Efficacy in assay [1] amounted to 45; in assay [4], 49. The Ki was found to be 27 nM in assay [2], 56 nM in assay [3] and 81 nM in assay [5].

On to `N#Cc1cccc(-c2cnnc(NCc3ccccc3)c2)c1`, for which the figures for the Efficacy in assay [1] and in assay [4] were 17 and 59, respectively. Also, the results for the inhibition constant Ki in assay [3] and in assay [5] were 6.1 nM and 15 nM, respectively.

For `CCNc1cc(-c2cccc(C#N)c2)cnn1`, the Efficacy in assay [1] was -29; in assay [4] it was 8. Besides, the inhibition constant Ki in assay [3] is 33 nM; in assay [5] it was 79 nM.

Turning to `N#Cc1cccc(-c2cnnc(OCc3ccccc3)c2)c1`, the figures for the Ki in assay [3] and in assay [5] were 17 nM and 60 nM, respectively. The compound also displayed an Efficacy in assay [4] of 60.

Regarding `c1ccc(-c2cc(-c3cccc(-n4cnnc4)c3)cnn2)cc1`, the results for the Efficacy in assay [1] and in assay [4] were -31 and 13, respectively. The Ki amounted to 12 nM in assay [3] and 41 nM in assay [5].

As for `N#Cc1ccccc1-c1cnnc(-c2ccccc2)c1`, the Ki in assay [3] stood at 323 nM; in assay [5] it was 440 nM.

Consider `COC(=O)c1cccc(-c2cnnc(-c3ccccc3)c2)c1`, for which the Efficacy in assay [1] is -48; in assay [4] it was -7. Moreover, the Ki came out at 11 nM in assay [3] and 29 nM in assay [5].

As to `N#Cc1cccc(-c2cnnc(-c3ccccc3F)c2)c1`, the Efficacy was -31 in assay [1] and -17 in assay [4]. The Ki in assay [3] came to 3.4 nM; in assay [5], 7.9 nM.

Take `CCOc1cc(-c2cccc(C#N)c2)cnn1`: the values for the Efficacy in assay [1] and in assay [4] were -9 and 19, respectively. Moreover, the figures for the inhibition constant Ki in assay [3] and in assay [5] were 36 nM and 72 nM, respectively.
